Data from ChEMBL document CHEMBL1142940, “Use of simple docking methods to screen a virtual library for heteroactivators of cytochrome P450 2C9” (J Med Chem, 2007).
Values joined by “and” are separate entries in the source; they are usually repeats but may differ in a detail not shown here. Equal entries are not always repeated.

Key:
CYP2C9 [1] = molecular target: T1, CYP2C9 (Homo sapiens, UniProt P11712); experiment: (§1) Activation of human CYP2C9 assessed as (S)-Flurbiprofen hydroxylation; type: ADME; design: concentration or dose not given beside the values; conditions: probe (S)-flurbiprofen
T1 sequence (P11712 whole entry): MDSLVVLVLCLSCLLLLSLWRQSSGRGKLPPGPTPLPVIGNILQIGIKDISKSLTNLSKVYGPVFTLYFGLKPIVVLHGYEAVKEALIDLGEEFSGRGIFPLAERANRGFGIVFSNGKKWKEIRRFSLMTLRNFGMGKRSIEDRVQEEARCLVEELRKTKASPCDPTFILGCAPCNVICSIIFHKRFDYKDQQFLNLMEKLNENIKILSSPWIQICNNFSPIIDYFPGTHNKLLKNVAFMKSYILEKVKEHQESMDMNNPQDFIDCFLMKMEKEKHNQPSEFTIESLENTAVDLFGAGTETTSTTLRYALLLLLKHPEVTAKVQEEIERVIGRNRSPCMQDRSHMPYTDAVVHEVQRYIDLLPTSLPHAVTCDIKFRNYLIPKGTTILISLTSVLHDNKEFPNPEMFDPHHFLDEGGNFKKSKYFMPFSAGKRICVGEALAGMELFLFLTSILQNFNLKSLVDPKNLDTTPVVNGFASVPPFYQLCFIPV
Method in brief: (§2)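 Reconstituted CYP2C9 (5 pmol) in 0.2 mL incubations with 20 μM (S)-flurbiprofen held constant, 50 mM potassium phosphate pH 7.4, 37 °C for 20 min. Test compounds diluted in DMSO (1% final in all reactions, controls included), screened on a log scale from 0.001–1000 μM depending on solubility. 4′-OH flurbiprofen formation measured after quench. Triplicate reactions.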

Cytochrome P450 2C9 [2] = molecular target: T2, Cytochrome P450 2C9 (Homo sapiens, UniProt P11712); experiment: Activation of human CYP2C9 assessed as (S)-Flurbiprofen hydroxylation; design: concentration or dose not given beside the values
T2 sequence (P11712 whole entry): as above

CYP2C9 [3] = molecular target: T1, CYP2C9; experiment: Inhibition of human CYP2C9 assessed as (S)-Flurbiprofen hydroxylation at 100 uM; type: ADME; conditions: probe (S)-flurbiprofen; method in brief: as §2
CYP2C9 [4] = molecular target: T1, CYP2C9; experiment: Inhibition of human CYP2C9 assessed as (S)-Flurbiprofen hydroxylation at 1 uM; type: ADME; conditions: probe (S)-flurbiprofen
Method in brief: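 Reconstituted CYP2C9 (5 pmol) in 0.2 mL incubations with 20 μM (S)-flurbiprofen held constant, in 50 mM potassium phosphate pH 7.4. Run at 37 °C for 20 min, then quenched, and 4′-OH flurbiprofen formation measured. Test compounds were dosed from DMSO on a log scale, with 1% DMSO final in all reactions, in triplicate. Activity is reported as % change versus control.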

Cytochrome P450 2C9 [5] = molecular target: T2, Cytochrome P450 2C9; experiment: as §1; type: ADME; design: concentration or dose not given beside the values; method in brief: as §2

Row | SMILES | activity (CYP2C9 [1]) [%] | activity (Cytochrome P450 2C9 [2]) [%] | further results
1 | CC(=O)Oc1ccc(S(=O)(=O)c2ccc(OC(C)=O)cc2)cc1 | 8 |  | 
2 | Cc1ccc(S(=O)(=O)c2ccc(C)cc2)cc1 | 50.6 |  | 
3 | O=C(O)c1ccc(S(=O)(=O)c2ccc(C(=O)O)cc2)cc1 |  | -5 | 
4 | O=C(c1ccc(F)cc1)c1cnc2sccn12 |  |  | inhibition at 100 µM (CYP2C9 [3]): 50%
5 | NCC(=O)Nc1ccc2ccccc2c1 | 4.4 |  | 
6 | CN1C(=O)N(c2ccc(Cl)c(Cl)c2)C(=N)C1=S |  |  | inhibition at 100 µM (CYP2C9 [3]): 50%
7 | Cc1cccc(C(=O)[C@@H](O)c2cccc(C)n2)n1 | 46 |  | 
8 | Cn1c(=O)[nH]c(=O)c2ncn(CC(=O)c3ccc(F)cc3)c21 | 7.7 |  | 
9 | [O-][S+](c1ccccc1)c1ccccc1 | 3.5 |  | 
10 | Nc1ccc(S(=O)(=O)c2ccc([N+](=O)[O-])cc2)cc1 |  | -10.6 | 
11 | Cc1ccc([C@@H]2NC(=O)c3ccccc3N2)cc1 | 6.6 |  | 
12 | Nc1cc(N)c(N)cc1N |  |  | inhibition at 1 µM (CYP2C9 [4]): 50%
13 | COc1ccc(S(=O)(=O)c2ccc(OC)cc2)cc1 |  | -25 | 
14 | Cn1c(=O)c2c(ncn2CN2CCCC2)n(C)c1=O | 3 |  | 
15 | O=S(=O)(c1ccc(O)cc1)c1ccc(O)cc1 | 95 |  | 
16 | O=S(=O)(c1ccccc1)c1ccccc1 [(PHENYLSULFONYL)BENZENE] | 40 |  | 
17 | Nc1ccc(S(=O)(=O)c2ccc(N)cc2)cc1 [DAPSONE] |  |  | activity (Cytochrome P450 2C9 [5]): 95% and 64.1%
18 | c1ccc2c(c1)sc1ccccc12 [DIBENZOTHIOPHENE] |  | -10.6 | 
19 | Nc1ccc(S(=O)(=O)Nc2ncccn2)cc1 [SULFADIAZINE] |  | -17.1 | 
20 | Cc1cc(C)nc(NS(=O)(=O)c2ccc(N)cc2)n1 [SULFAMETHAZINE] |  | -18.8 | 
